From ChEMBL document CHEMBL1131619, “32-Ascomycinyloxyacetic acid derived immunosuppressants. Independence of immunophilin binding and immunosuppressive potency” (J Med Chem, 1998)

Columns and labels:
[1] = biological target: Peptidyl-prolyl cis-trans isomerase FKBP1A (Homo sapiens, UniProt P62942); test: Inhibitory binding activity against human Immunophilin-FK-506 binding protein 12
Outline: (§1)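 IC50 values are reported as mean ± SD for the stated number of determinations, using human cells or protein.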

[2] = organism: Homo sapiens; test: Inhibition of human mixed lymphocyte response (MLR); format: functional; outline: as §1
[3] = test system: Rattus norvegicus; test: Inhibition of rat popliteal lymph node (PLN) hyperplasia when given ip; format: functional
Outline: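 Popliteal lymph node hyperplasia is induced in Lewis rats by Brown Norway rat cells, and its inhibition is measured.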

Sequence of Peptidyl-prolyl cis-trans isomerase FKBP1A (P62942 whole entry): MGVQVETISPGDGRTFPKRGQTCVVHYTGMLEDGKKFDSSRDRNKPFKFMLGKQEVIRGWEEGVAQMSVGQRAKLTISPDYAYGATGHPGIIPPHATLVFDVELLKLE

Structure (SMILES) | IC50 [1] | IC50 [2] | ED50 [3]
CC[C@@H]1/C=C(\C)C[C@H](C)C[C@H](OC)[C@H]2O[C@@](O)(C(=O)C(=O)N3CCCC[C@H]3C(=O)O[C@H](/C(C)=C/C3CC[C@@H](OCC(=O)N(C)CCc4ccccc4)[C@H](OC)C3)[C@H](C)[C@@H](O)CC1=O)[C@H](C)C[C@@H]2OC (some centres undefined) | 0.4 nM | 0.64 nM | > 3 mg/kg/day
CC[C@@H]1/C=C(\C)C[C@H](C)C[C@H](OC)[C@H]2O[C@@](O)(C(=O)C(=O)N3CCCC[C@H]3C(=O)O[C@H](/C(C)=C/C3CC[C@@H](OCC(=O)Nc4cccc(C(F)(F)F)c4)[C@H](OC)C3)[C@H](C)[C@@H](O)CC1=O)[C@H](C)C[C@@H]2OC (some centres undefined) | 470 nM | 0.14 nM | 
CC[C@@H]1/C=C(\C)C[C@H](C)C[C@H](OC)[C@H]2O[C@@](O)(C(=O)C(=O)N3CCCC[C@H]3C(=O)O[C@H](/C(C)=C/C3CC[C@@H](OCC(=O)Nc4ccccn4)[C@H](OC)C3)[C@H](C)[C@@H](O)CC1=O)[C@H](C)C[C@@H]2OC (some centres undefined) | 2.4 nM | 0.05 nM | 
CC[C@@H]1/C=C(\C)C[C@H](C)C[C@H](OC)[C@H]2O[C@@](O)(C(=O)C(=O)N3CCCC[C@H]3C(=O)O[C@H](/C(C)=C/C3CC[C@@H](OCC(=O)NCCc4ccccc4)[C@H](OC)C3)[C@H](C)[C@@H](O)CC1=O)[C@H](C)C[C@@H]2OC (some centres undefined) | 13 nM | 0.34 nM | > 3 mg/kg/day
CC[C@@H]1/C=C(\C)C[C@H](C)C[C@H](OC)[C@H]2O[C@@](O)(C(=O)C(=O)N3CCCC[C@H]3C(=O)O[C@H](/C(C)=C/C3CC[C@@H](OCC(=O)Nc4ccc(OC)cc4)[C@H](OC)C3)[C@H](C)[C@@H](O)CC1=O)[C@H](C)C[C@@H]2OC (some centres undefined) | 50 nM | 0.04 nM | 
CC[C@@H]1/C=C(\C)C[C@H](C)C[C@H](OC)[C@H]2O[C@@](O)(C(=O)C(=O)N3CCCC[C@H]3C(=O)O[C@H](/C(C)=C/C3CC[C@@H](OCC(=O)N(C)Cc4ccccc4)[C@H](OC)C3)[C@H](C)[C@@H](O)CC1=O)[C@H](C)C[C@@H]2OC (some centres undefined) | 5.6 nM | 0.09 nM | > 3 mg/kg/day
CC[C@@H]1/C=C(\C)C[C@H](C)C[C@H](OC)[C@H]2O[C@@](O)(C(=O)C(=O)N3CCCC[C@H]3C(=O)O[C@H](/C(C)=C/C3CC[C@@H](OCC(=O)Nc4ccc(C(F)(F)F)cc4)[C@H](OC)C3)[C@H](C)[C@@H](O)CC1=O)[C@H](C)C[C@@H]2OC (some centres undefined) | 570 nM | 0.23 nM | 
CC[C@@H]1/C=C(\C)C[C@H](C)C[C@H](OC)[C@H]2O[C@@](O)(C(=O)C(=O)N3CCCC[C@H]3C(=O)O[C@H](/C(C)=C/C3CC[C@@H](OCC(=O)Nc4ccncc4)[C@H](OC)C3)[C@H](C)[C@@H](O)CC1=O)[C@H](C)C[C@@H]2OC (some centres undefined) | 3.2 nM | 0.16 nM | 
CC[C@@H]1/C=C(\C)C[C@H](C)C[C@H](OC)[C@H]2O[C@@](O)(C(=O)C(=O)N3CCCC[C@H]3C(=O)O[C@H](/C(C)=C/C3CC[C@@H](OCC(=O)Nc4ccc(C)cc4)[C@H](OC)C3)[C@H](C)[C@@H](O)CC1=O)[C@H](C)C[C@@H]2OC (some centres undefined) | 71 nM | 0.02 nM | 
CC[C@@H]1/C=C(\C)C[C@H](C)C[C@H](OC)[C@H]2O[C@@](O)(C(=O)C(=O)N3CCCCC3C(=O)O[C@H](/C(C)=C/C3CC[C@@H](OCC(=O)OCc4ccccc4)[C@H](OC)C3)[C@H](C)[C@@H](O)CC1=O)[C@H](C)C[C@@H]2OC (some centres undefined) | 68 nM | 7.62 nM | > 3 mg/kg/day
CC[C@@H]1/C=C(\C)C[C@H](C)C[C@H](OC)[C@H]2O[C@@](O)(C(=O)C(=O)N3CCCC[C@H]3C(=O)O[C@H](/C(C)=C/C3CC[C@@H](OCC(=O)N(C)c4ccccc4)[C@H](OC)C3)[C@H](C)[C@@H](O)CC1=O)[C@H](C)C[C@@H]2OC (some centres undefined) | 2.9 nM | 0.26 nM | 1.9 mg/kg/day
CCOC(=O)CO[C@@H]1CCC(/C=C(\C)[C@H]2OC(=O)[C@@H]3CCCCN3C(=O)C(=O)[C@]3(O)O[C@H]([C@@H](OC)C[C@@H](C)C/C(C)=C/[C@@H](CC)C(=O)C[C@H](O)[C@H]2C)[C@@H](OC)C[C@H]3C)C[C@H]1OC (some centres undefined) | 9.4 nM | 0.91 nM | > 3 mg/kg/day
CC[C@@H]1/C=C(\C)C[C@H](C)C[C@H](OC)[C@H]2O[C@@](O)(C(=O)C(=O)N3CCCC[C@H]3C(=O)O[C@H](/C(C)=C/C3CC[C@@H](OCC(=O)Nc4ccc(Cl)cc4)[C@H](OC)C3)[C@H](C)[C@@H](O)CC1=O)[C@H](C)C[C@@H]2OC (some centres undefined) | 180 nM | 0.07 nM | 
CC[C@@H]1/C=C(\C)C[C@H](C)C[C@H](OC)[C@H]2O[C@@](O)(C(=O)C(=O)N3CCCC[C@H]3C(=O)O[C@H](/C(C)=C/C3CC[C@@H](OCC(=O)Nc4ccc(N5CCOCC5)cc4)[C@H](OC)C3)[C@H](C)[C@@H](O)CC1=O)[C@H](C)C[C@@H]2OC (some centres undefined) | 19 nM | 0.58 nM | 
CC[C@@H]1/C=C(\C)C[C@H](C)C[C@H](OC)[C@H]2O[C@@](O)(C(=O)C(=O)N3CCCC[C@H]3C(=O)O[C@H](/C(C)=C/C3CC[C@@H](OCC(=O)Nc4ccc(Cl)c(Cl)c4)[C@H](OC)C3)[C@H](C)[C@@H](O)CC1=O)[C@H](C)C[C@@H]2OC (some centres undefined) | 500 nM | 0.55 nM | 
CC[C@@H]1/C=C(\C)C[C@H](C)C[C@H](OC)[C@H]2O[C@@](O)(C(=O)C(=O)N3CCCC[C@H]3C(=O)O[C@H](/C(C)=C/C3CC[C@@H](OCC(=O)Nc4cccnc4)[C@H](OC)C3)[C@H](C)[C@@H](O)CC1=O)[C@H](C)C[C@@H]2OC (some centres undefined) | 3.3 nM | 0.1 nM | 
CC[C@@H]1/C=C(\C)C[C@H](C)C[C@H](OC)[C@H]2O[C@@](O)(C(=O)C(=O)N3CCCC[C@H]3C(=O)O[C@H](/C(C)=C/C3CC[C@@H](OCC(=O)Nc4cccc(F)c4)[C@H](OC)C3)[C@H](C)[C@@H](O)CC1=O)[C@H](C)C[C@@H]2OC (some centres undefined) | 180 nM | 0.16 nM | 
CC[C@@H]1/C=C(\C)C[C@H](C)C[C@H](OC)[C@H]2O[C@@](O)(C(=O)C(=O)N3CCCC[C@H]3C(=O)O[C@H](/C(C)=C/C3CC[C@@H](OCC(=O)NC4CCCCC4)[C@H](OC)C3)[C@H](C)[C@@H](O)CC1=O)[C@H](C)C[C@@H]2OC (some centres undefined) | 2 nM | 0.47 nM | 
CC[C@@H]1/C=C(\C)C[C@H](C)C[C@H](OC)[C@H]2O[C@@](O)(C(=O)C(=O)N3CCCC[C@H]3C(=O)O[C@H](/C(C)=C/C3CC[C@@H](OCC(=O)Nc4ccc(F)cc4)[C@H](OC)C3)[C@H](C)[C@@H](O)CC1=O)[C@H](C)C[C@@H]2OC (some centres undefined) | 46 nM | 0.03 nM | 
CC[C@@H]1/C=C(\C)C[C@H](C)C[C@H](OC)[C@H]2O[C@@](O)(C(=O)C(=O)N3CCCC[C@H]3C(=O)O[C@H](/C(C)=C/C3CC[C@@H](OCC(=O)Nc4ccccc4)[C@H](OC)C3)[C@H](C)[C@@H](O)CC1=O)[C@H](C)C[C@@H]2OC (some centres undefined) | 170 nM | 0.29 nM | 1.4 mg/kg/day
CC[C@@H]1/C=C(\C)C[C@H](C)C[C@H](OC)[C@H]2O[C@@](O)(C(=O)C(=O)N3CCCC[C@H]3C(=O)O[C@H](/C(C)=C/C3CC[C@@H](OCC(=O)O)[C@H](OC)C3)[C@H](C)[C@@H](O)CC1=O)[C@H](C)C[C@@H]2OC (some centres undefined) | 4 nM | 140 nM | > 3 mg/kg/day
CC[C@@H]1/C=C(\C)C[C@H](C)C[C@H](OC)[C@H]2O[C@@](O)(C(=O)C(=O)N3CCCC[C@H]3C(=O)O[C@H](/C(C)=C/C3CC[C@@H](OCC(=O)NCc4ccccc4)[C@H](OC)C3)[C@H](C)[C@@H](O)CC1=O)[C@H](C)C[C@@H]2OC (some centres undefined) | 48 nM | 0.79 nM | 1.2 mg/kg/day
CC[C@@H]1/C=C(\C)C[C@H](C)C[C@H](OC)[C@H]2O[C@@](O)(C(=O)C(=O)N3CCCC[C@H]3C(=O)O[C@H](/C(C)=C/C3CC[C@@H](OCC(N)=O)[C@H](OC)C3)[C@H](C)[C@@H](O)CC1=O)[C@H](C)C[C@@H]2OC (some centres undefined) | 0.6 nM | 0.13 nM | 0.3 mg/kg/day
CC[C@@H]1/C=C(\C)C[C@H](C)C[C@H](OC)[C@H]2O[C@@](O)(C(=O)C(=O)N3CCCC[C@H]3C(=O)O[C@H](/C(C)=C/C3CC[C@@H](OCC(=O)Nc4ccc(O)cc4)[C@H](OC)C3)[C@H](C)[C@@H](O)CC1=O)[C@H](C)C[C@@H]2OC (some centres undefined) | 16 nM | 0.14 nM | 
CC[C@@H]1/C=C(\C)C[C@H](C)C[C@H](OC)[C@H]2O[C@@](O)(C(=O)C(=O)N3CCCC[C@H]3C(=O)O[C@H](/C(C)=C/[C@@H]3CC[C@@H](O)[C@H](OC)C3)[C@H](C)[C@@H](O)CC1=O)[C@H](C)C[C@@H]2OC [ASCOMYCIN] | 2.1 nM |  | 0.3 mg/kg/day
CO[C@H]1C[C@@H]2CC[C@@H](C)[C@@](O)(O2)C(=O)C(=O)N2CCCC[C@H]2C(=O)O[C@H]([C@H](C)C[C@@H]2CC[C@@H](O)[C@H](OC)C2)CC(=O)[C@H](C)/C=C(\C)[C@@H](O)[C@@H](OC)C(=O)[C@H](C)C[C@H](C)/C=C/C=C/C=C/1C [SIROLIMUS] |  | 1.27 nM | 2.1 mg/kg/day
C=CC[C@@H]1/C=C(\C)C[C@H](C)C[C@H](OC)[C@H]2O[C@@](O)(C(=O)C(=O)N3CCCC[C@H]3C(=O)O[C@H](/C(C)=C/[C@@H]3CC[C@@H](O)[C@H](OC)C3)[C@H](C)[C@@H](O)CC1=O)[C@H](C)C[C@@H]2OC [TACROLIMUS ANHYDROUS] |  | 0.48 nM | 0.1 mg/kg/day
